The target of data set [1] is T1, Sphingosine kinase 1 (Homo sapiens, UniProt Q9NYA1). As to the kind of experiment: Inhibition of human C-terminal His6-tagged SPHK1 expressed in fall armyworm sf9 cells assessed as reduction in ADP formation using sphingosine as substrate preincubated for 15 mins followed by substrate addition after 1 hr by transcreener-based fluorescence polarization assay. On the technique in general: Fluorescence polarisation rises when a labelled molecule tumbles more slowly, as on binding a larger partner.

Data set [2] deals with T1, Sphingosine kinase 1. The experiment in a line: Inhibition of SPHK1 in human MDA1483 cells using C17-sphingosine as substrate assessed as reduction in C17-S1P formation preincubated for 30 mins with substrate measured after 15 mins by LC-MS analysis. Type of data set: cell-based.
Data set [3] deals with T1, Sphingosine kinase 1. The experiment in a line: Inhibition of human C-terminal His6-tagged SPHK1 expressed in fall armyworm sf9 cells assessed as reduction in S1P formation using sphingosine as substrate after 1 hr by FITC-based caliper assay.
For data set [4], the target named is T1, Sphingosine kinase 1. As to the kind of experiment: Inhibition of SPHK1 in human whole-blood using C17-sphingosine as substrate assessed as reduction in C17-S1P production preincubated for 30 mins followed by substrate addition measured after 10 mins by MS analysis.
The target in the next data set is T2, Sphingosine kinase 2 (Homo sapiens, UniProt Q9NRA0).
T2 sequence (Q9NRA0 whole entry): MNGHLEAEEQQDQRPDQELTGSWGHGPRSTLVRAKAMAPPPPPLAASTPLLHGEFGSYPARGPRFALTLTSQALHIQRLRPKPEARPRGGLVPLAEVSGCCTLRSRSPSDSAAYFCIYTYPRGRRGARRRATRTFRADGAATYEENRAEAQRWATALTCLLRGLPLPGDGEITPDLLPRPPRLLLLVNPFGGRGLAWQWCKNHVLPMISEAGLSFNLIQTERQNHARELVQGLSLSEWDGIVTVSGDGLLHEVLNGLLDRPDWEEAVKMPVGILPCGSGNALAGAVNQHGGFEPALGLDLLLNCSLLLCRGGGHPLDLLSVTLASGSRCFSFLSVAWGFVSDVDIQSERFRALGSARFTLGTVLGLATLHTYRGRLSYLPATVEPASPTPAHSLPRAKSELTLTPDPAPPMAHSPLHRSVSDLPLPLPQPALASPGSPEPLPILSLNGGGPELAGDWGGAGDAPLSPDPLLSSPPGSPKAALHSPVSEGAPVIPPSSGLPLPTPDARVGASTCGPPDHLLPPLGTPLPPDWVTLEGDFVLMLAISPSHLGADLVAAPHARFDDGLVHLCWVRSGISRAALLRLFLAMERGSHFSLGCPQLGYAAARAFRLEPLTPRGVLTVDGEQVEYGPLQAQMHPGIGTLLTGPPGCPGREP
As to the kind of experiment: Inhibition of SPHK2 (unknown origin) by FITC-based caliper assay. In outline:
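Recombinant SphK2 enzyme assay measuring FITC-S1P formation, with product resolved by microfluidic mobility-shift separation. Dose-response gives IC50. Reported values are the mean of two or more independent assays.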

In data set [5] the target is Sphingosine kinase 1 (Homo sapiens, UniProt Q9NYA1, S225A). As to the kind of experiment: Binding affinity to human C-terminal His6-tagged SPHK1 S225A mutant expressed in fall armyworm sf9 cells after 1 hr by ITC analysis.
Data set [6] deals with Sphingosine 1-phosphate receptor 5 (Homo sapiens, UniProt Q9H228). The experiment in a line: Binding affinity to S1PR5 (unknown origin).
The nature of data set [7]: Solubility of the compound. The data set is classed as physicochemical.
Data set [8] is described as follows: Cytotoxicity in human MDA1483 cells at 50 uM by MTT assay. The data set is classed as cell-based. The following applies: mda1483, 50 µM.
For data set [9], the target named is Sphingosine 1-phosphate receptor 3 (Homo sapiens, UniProt Q99500). As to the kind of experiment: Binding affinity to S1PR3 (unknown origin).
Sphingosine 1-phosphate receptor 3, sequence (Q99500 whole entry): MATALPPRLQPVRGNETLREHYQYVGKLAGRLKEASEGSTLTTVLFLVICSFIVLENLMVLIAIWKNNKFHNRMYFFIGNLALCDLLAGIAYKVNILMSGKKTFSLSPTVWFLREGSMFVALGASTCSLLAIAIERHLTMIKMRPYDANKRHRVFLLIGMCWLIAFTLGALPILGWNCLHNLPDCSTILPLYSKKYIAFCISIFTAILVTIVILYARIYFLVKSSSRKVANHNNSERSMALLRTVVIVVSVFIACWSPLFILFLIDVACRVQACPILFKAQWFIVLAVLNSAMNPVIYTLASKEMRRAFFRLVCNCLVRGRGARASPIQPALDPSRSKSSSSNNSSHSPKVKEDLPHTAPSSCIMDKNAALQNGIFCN

T1 sequence (Q9NYA1 whole entry): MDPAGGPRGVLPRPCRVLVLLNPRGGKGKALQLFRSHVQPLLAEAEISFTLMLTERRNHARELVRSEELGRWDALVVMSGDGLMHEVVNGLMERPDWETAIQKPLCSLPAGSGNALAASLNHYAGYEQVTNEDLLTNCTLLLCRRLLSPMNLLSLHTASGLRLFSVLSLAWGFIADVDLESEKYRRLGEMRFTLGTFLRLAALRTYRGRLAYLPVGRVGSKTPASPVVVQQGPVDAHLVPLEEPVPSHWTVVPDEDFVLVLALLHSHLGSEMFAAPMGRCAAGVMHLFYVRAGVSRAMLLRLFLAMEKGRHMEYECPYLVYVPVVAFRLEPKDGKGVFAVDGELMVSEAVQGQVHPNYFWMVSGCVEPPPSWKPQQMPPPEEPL
Sphingosine kinase 1 (Homo sapiens, UniProt Q9NYA1, S225A), sequence (Q9NYA1 whole entry S225A): as the sequence (Q9NYA1 whole entry) above, with S225A counted along it
Sphingosine 1-phosphate receptor 5, sequence (Q9H228 whole entry): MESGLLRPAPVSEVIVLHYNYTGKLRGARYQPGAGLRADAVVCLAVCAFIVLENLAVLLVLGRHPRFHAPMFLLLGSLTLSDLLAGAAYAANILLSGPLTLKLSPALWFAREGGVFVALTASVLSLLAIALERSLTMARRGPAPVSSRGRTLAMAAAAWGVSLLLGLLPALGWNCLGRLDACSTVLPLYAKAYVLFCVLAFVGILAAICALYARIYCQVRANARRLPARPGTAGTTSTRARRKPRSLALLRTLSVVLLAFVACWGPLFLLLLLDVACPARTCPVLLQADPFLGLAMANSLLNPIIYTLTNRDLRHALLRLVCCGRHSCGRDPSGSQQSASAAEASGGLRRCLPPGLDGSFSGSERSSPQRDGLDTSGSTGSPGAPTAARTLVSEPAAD

Broadly, the IC50 is the midpoint of a concentration-inhibition curve. Turning to `Cc1cc(CS(=O)(=O)c2ccccc2)cc(OCc2ccc(CN3C[C@@H](O)[C@H](O)C3)cc2)c1`, the IC50 at Sphingosine kinase 1 [1] came out at 2 nM; at Sphingosine kinase 1 [2], 0.17 nM; at Sphingosine kinase 1 [3], 2 nM; at Sphingosine kinase 1 [4], 6.4 nM; against Sphingosine kinase 2, 465 nM.
Take `Cc1cc(CS(=O)(=O)c2ccccc2)cc(OCc2ccc(CN3C[C@@H](O)[C@@H](O)C3)cc2)c1`: the half-maximal inhibitory concentration (IC50) at Sphingosine kinase 1 [1] amounted to 3.9 nM; on Sphingosine kinase 1 [2] it was 1 nM; on Sphingosine kinase 1 [3] it was 3.9 nM; at Sphingosine kinase 1 [4] it was 38 nM; against Sphingosine kinase 2, 7230 nM.
Take `O=C(Nc1cccc(OCc2ccc(CN3CCC[C@@H]3CO)cc2)c1)c1ccccc1`: the half-maximal inhibitory concentration (IC50) was 3670 nM on Sphingosine kinase 1 [1]; 1200 nM on Sphingosine kinase 1 [2]; 9820 nM on Sphingosine kinase 1 [3]; over 8800 nM on Sphingosine kinase 1 [4]; 145 nM against Sphingosine kinase 2.
For `Cc1nc2ccc(-c3ccc(CN4CCC[C@H]4CO)cc3)cc2n1C[C@@H]1CCCO1`, the IC50 at Sphingosine kinase 1 [1], on Sphingosine kinase 1 [2], on Sphingosine kinase 1 [3] and at Sphingosine kinase 2 was over 100000 nM in each case.
As to `OC[C@H]1CCCN1Cc1ccc(COc2cccc(C3CCCCC3)c2)cc1`, the half-inhibitory concentration (IC50) on Sphingosine kinase 1 [1] was 0.7 nM; on Sphingosine kinase 1 [2] it was 0.03 nM; at Sphingosine kinase 1 [3], under 1.7 nM; on Sphingosine kinase 1 [4], 1.5 nM; on Sphingosine kinase 2, under 1.7 nM.
Consider `Cc1nc2ccc(-c3ccc(CN4CCC[C@@H]4CO)cc3)cc2n1CC(C)C`, for which the figures for the IC50 on Sphingosine kinase 1 [1] and at Sphingosine kinase 1 [2] were 290 nM and 440 nM, respectively.
One may read the Kd as the free concentration of one partner at which half of the binding sites on the other are occupied at equilibrium, for simple one-to-one binding. A low value points to higher affinity. On to `Cc1nc2ccc(-c3ccc(CN4CCC[C@@H]4CO)cc3)cc2n1C[C@@H]1CCCO1`, for which the IC50 at Sphingosine kinase 1 [1] was 4600 nM; at Sphingosine kinase 1 [2], 2100 nM; at Sphingosine kinase 1 [3], 12700 nM; against Sphingosine kinase 2 it was over 100000 nM. Moreover, at Sphingosine kinase 1 [5], binding was characterised by a dissociation constant (Kd) of 12000 nM.
For `O=S(=O)(Cc1cccc(OCc2ccc(CN3CCC[C@@H]3CO)cc2)c1)C1CC1`, the half-maximal inhibitory concentration (IC50) at Sphingosine kinase 1 [1] is 10 nM; at Sphingosine kinase 1 [2], 1.7 nM; on Sphingosine kinase 1 [3], 40.4 nM; on Sphingosine kinase 1 [4], 1470 nM; on Sphingosine kinase 2, 164 nM.
As to `Cc1cc(CS(=O)(=O)c2ccccc2)cc(OCc2ccc(CN3CC[C@@H](O)C3)cc2)c1`, the values for the IC50 on Sphingosine kinase 1 [1] and on Sphingosine kinase 1 [2] were 28 nM and 30 nM, respectively.
As to `Cc1cc(CS(=O)(=O)c2ccccc2)cc(OCc2ccc(CN3CC[C@H](O)C3)cc2)c1`, the IC50 was 3 nM at Sphingosine kinase 1 [1]; 0.03 nM on Sphingosine kinase 1 [2]; 2.6 nM on Sphingosine kinase 1 [3]; 5.2 nM on Sphingosine kinase 1 [4]; 443 nM on Sphingosine kinase 2.
Turning to `Cc1nc2ccc(-c3ccc(CN4CCC[C@@H]4CO)cc3)cc2n1C[C@H]1CCCO1`, the concentration for half-maximal inhibition (IC50) on Sphingosine kinase 1 [1] was found to be 190 nM; on Sphingosine kinase 1 [2], 81 nM; at Sphingosine kinase 1 [3], 870 nM; on Sphingosine kinase 2, 46000 nM. This molecule showed a dissociation constant (Kd) at Sphingosine kinase 1 [5] of 2900 nM.
Turning to `CC(C)c1cccc(OCc2ccc(CN3CCC[C@@H]3CO)cc2)c1`, the 50% inhibitory concentration (IC50) is 0.8 nM at Sphingosine kinase 1 [1]; 0.6 nM at Sphingosine kinase 1 [2]; 4.8 nM at Sphingosine kinase 1 [3]; 19 nM at Sphingosine kinase 1 [4]; under 1.7 nM against Sphingosine kinase 2.
Turning to `Cc1nc2ccc(-c3ccc(CN4CCC[C@@H]4CO)cc3)cc2n1CCC(C)C`, the half-maximal inhibitory concentration (IC50) was 7 nM at Sphingosine kinase 1 [1] and 4 nM at Sphingosine kinase 1 [2].
In the case of `Cc1nc2ccc(-c3ccc(CN4CCC[C@H]4CO)cc3)cc2n1C[C@H]1CCCO1`, the 50% inhibitory concentration (IC50) was 31000 nM on Sphingosine kinase 1 [1], 9800 nM on Sphingosine kinase 1 [2], over 100000 nM at Sphingosine kinase 1 [3] and over 100000 nM against Sphingosine kinase 2.
On to `O=S(=O)(Cc1cccc(OCc2ccc(CN3CCC[C@@H]3CO)cc2)c1)c1ccccc1`, for which the half-inhibitory concentration (IC50) is 2 nM on Sphingosine kinase 1 [1]; 0.3 nM at Sphingosine kinase 1 [2]; 2.4 nM on Sphingosine kinase 1 [3]; 35 nM on Sphingosine kinase 1 [4]; 164 nM at Sphingosine kinase 2.
Regarding `Cc1nc2ccc(-c3ccc(CN4CCC[C@@H]4CO)cc3)cc2n1CCC1CCC1`, the IC50 amounted to 8 nM on Sphingosine kinase 1 [1] and 4 nM on Sphingosine kinase 1 [2].
In the same order, the values of `CS(=O)(=O)Cc1cccc(OCc2ccc(CN3CCC[C@@H]3CO)cc2)c1` are 439 nM and 519 nM.
In the same order, the values of `Cc1nc2ccc(-c3ccc(CN4CCC[C@@H]4CO)cc3)cc2n1Cc1ccccc1` are 440 nM and 250 nM.
In the case of `Cc1nc2ccc(-c3ccc(CN4CCCC4)cc3)cc2n1C[C@H]1CCCO1`, the IC50 on Sphingosine kinase 1 [1] is over 100000 nM.
On to `Cc1cc(CS(=O)(=O)c2ccccc2)cc(OCc2ccc3[nH]c(N)nc3c2)c1`, for which the IC50 is 1700 nM at Sphingosine kinase 1 [1]; 180 nM on Sphingosine kinase 1 [2]; 1400 nM at Sphingosine kinase 1 [3]; over 10000 nM in data set [6]; 39600 nM against Sphingosine kinase 2; over 10000 nM in data set [9]. In data set [7], the solubility entry was “Insoluble”. In addition, the Activity entry in data set [8] was “Non-Toxic”.
In the case of `Cc1cc(CS(=O)(=O)c2ccccc2)cc(OCc2ccc3[nH]cnc3c2)c1`, the results for the IC50 on Sphingosine kinase 1 [1], on Sphingosine kinase 1 [2] and at Sphingosine kinase 1 [3] were 48000 nM, 27000 nM and 48000 nM, respectively.
As for `Cc1cc(CS(=O)(=O)c2ccccc2)cc(OCc2ccc(CNCCO)cc2)c1`, the half-maximal inhibitory concentration (IC50) on Sphingosine kinase 1 [1] came out at 5.3 nM; on Sphingosine kinase 1 [2] it was 3.5 nM; at Sphingosine kinase 1 [3], 14.6 nM; against Sphingosine kinase 2 it was 35100 nM.
`Cc1nc(-c2cccc(OCc3ccc(CN4CCC[C@@H]4CO)cc3)c2)no1`: the concentration for half-maximal inhibition (IC50) came to 4.5 nM at Sphingosine kinase 1 [1]; 1.7 nM at Sphingosine kinase 1 [2]; 25 nM on Sphingosine kinase 1 [3]; 173 nM at Sphingosine kinase 1 [4]; 2.4 nM against Sphingosine kinase 2.
Take `Cc1nc2ccc(-c3ccc(CN4CCC[C@@H]4CO)cc3)cc2n1CC1CCCC1`: the IC50 came to 11 nM at Sphingosine kinase 1 [1] and 10 nM on Sphingosine kinase 1 [2].

Values taken from ChEMBL document CHEMBL4007442, “Discovery of a Potent and Selective Sphingosine Kinase 1 Inhibitor through the Molecular Combination of Chemotype-Distinct Screening Hits” (J Med Chem, 2017).
